# High-throughput results (PubChem BioAssay)
# H9c2 TAG inh – inhibitors of triacylglycerol accumulation; 230,000 compounds, 0.66% hits; inhibition, % at 12.5 µM; H9c2 cells, Nile Red lipid (TAG) fluorescence; cells loaded with 200 µM oleic acid;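 active = pattern-corrected inhibition of lipid staining of at least 50% with the nuclear-stain viability signal not falling by more than 50%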;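 also: 0% = DMSO wells and 100% = triacsin C control wells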
# aSyn UTR inh – MLPCN primary screen, SNCA 5' untranslated region; 300,000 compounds, 0.82% hits; AID 1813; inhibition, % (tested at 7.5 µM); alpha-synuclein 5'UTR reporter, inhibitor activity; in the data active = inhibition above about 60%;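 also: H4 neuroglioblastoma cells stably carrying SNCA 5'UTR luciferase fusion; 0% = DMSO wells and 100% = positive control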
# APP 5UTR inh – APP translation inhibition. SH-SY5Y APP 5'UTR-luciferase reporter, luminescence. inhibition, % at 2 µM. 190,000 compounds, 0.82% hits. AID 1285;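 active = inhibition above a set limit, derived from the sample mean plus 3 SD, cut at about 45% in these data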
# Jurkat NFkB inh – inhibitors of the PMA/ionomycin-induced NF-kB reporter in Jurkat cells | PMA/ionomycin-induced NF-kB luciferase reporter, luminescence | inhibition, % at 4 µM | 330,000 compounds, 0.53% hits | AID 435003; in the data active = inhibition above about 50%
# 697 NFkB inh – lowers PMA/ionomycin-induced NF-kB signal in 697 B cells. inhibition, % at 4 µM. 330,000 compounds, 0.33% hits. 697 B-cell NF-kB luciferase reporter, 16 h; in the data active = inhibition above about 35%
# Lipid droplet – hepatic lipid droplet formation modulation | AML12 mouse hepatocytes, oleate lipid droplets, BODIPY imaging | inhibition, % at 6.5 µM | 240,000 compounds, 0.4% hits | AID 1656;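 active = lipid droplet intensity inhibited by at least 50%, with more than 500 cells counted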
#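 Test system: AML12 mouse liver cells; schedule: overnight exposure; technique: high-content imaging of BODIPY-stained droplets and DAPI nuclei; read-out: % inhibition of corrected integrated BODIPY droplet signal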
# Numbers without * were called inactive; ? = inconclusive; · = not tested or not shown. Shown are actives, neighbours in structure and some others; about 1.9% of the full set was active somewhere.
SMILES,H9c2 TAG inh,aSyn UTR inh,APP 5UTR inh,Jurkat NFkB inh,697 NFkB inh,Lipid droplet
N#CC1=C2SCC(O)(c3ccccc3)N2C(=O)CC1c1ccccc1 (stereo unspecified),39,-16,92*,49,-42,·
COc1ccc(Cl)cc1NC(=O)CSc1nnc(-c2ccco2)o1,16,-7,·,6,10,-6
Clc1cccc(-c2nc(-c3ccccn3)no2)c1,-12,93*,-97,-14,-112,·
CN1CCN(C2=C(Cl)C(=O)c3ccccc3C2=O)CC1,58*,·,·,·,·,·
CCCOc1ccc(C2=NNC(=O)CC2)cc1,·,77*,5,-17,-2,12
CCCSc1cc(=O)n(-c2ccc(F)cc2)nc1C(=O)OCC,-19,-3,-14,10,3,5
COC(=O)C1=C(C)NC(C)=C(C(=O)OCC(C)C)C1c1ccccc1[N+](=O)[O-] (stereo unspecified),5,71*,·,12,15,·
Cc1ccc(N(CC(=O)NC(C)(C)C)C(=O)CCC(=O)Nc2ccccn2)cc1,4,·,·,·,·,·
COc1ccc(C2c3ccc4ccccc4c3Oc3ncn(CCN4CCOCC4)c(=N)c32)cc1OC (stereo unspecified),23,105*,·,12,2,0
O=c1c(Cl)c(Cl)cnn1Cc1nnc(-c2ccc(Cl)cc2)o1,61*,-179,77*,·,·,-3
CN1CCN(S(=O)(=O)c2cccc(C(=O)Nc3cc(C(F)(F)F)ccc3N3CCCC3)c2)CC1,25,10,·,19,9,·
CCCS(=O)(=O)NC(=O)C1(C)CCCN(C(=O)c2cc(F)ccc2C)C1 (stereo unspecified),-2,·,·,·,·,·
COc1ccnc(N=CNOCc2ccc(F)cc2Cl)c1C#N,-2,-56,82*,-32,-14,11
O=C(Nc1ccc2c(c1)OCCO2)c1ccccn1,-6,88*,-107,-70,-73,6
Cc1ccc(S(=O)(=O)c2ccc([N+](=O)[O-])o2)cc1,77*,·,·,·,·,·
CCNC(=S)N=Nc1c(O)n(Cc2ccc(Cl)cc2)c2ccccc12,·,-25,0,5,-43,3
C=CCn1c(O)c(N=NC(=S)Nc2ccc(OC)cc2)c2ccccc21,·,84*,25,·,·,2
COc1ccc(C(=O)N[C@H](C(=O)Nc2cccc(S(=O)(=O)N3CCOCC3)c2)C(C)C)cc1,26,·,·,·,·,·
COc1cc(=O)[nH]c(SC(C)C(=O)Nc2cc(C)on2)n1 (stereo unspecified),·,-4,·,2,22,11
CCCOc1c(Br)cc(C(=O)OCC(=O)NC(=O)c2cccn2C)cc1OC,2,·,·,11,14,·
COc1ccc(NC(=O)CSc2nc3ccccc3nc2N2CCCC2)cc1,29,14,·,-3,3,50*
O=C(CCSc1nc2ccccc2s1)N/N=C/c1c(O)ccc2ccccc12,·,66*,52*,25,-18,2
O=C(Cn1ncc2c1-c1ccccc1OC2)N1CCc2ccccc21,-21,17,-15,-3,7,14
Oc1ccccc1N=Nc1ccccc1O,·,?,83*,·,·,-52
COC(OC)c1ccc(C#N)c(=O)[nH]1,-2,-4,46*,-4,-8,4
SMILES,H9c2 TAG inh,aSyn UTR inh,APP 5UTR inh,Jurkat NFkB inh,697 NFkB inh,Lipid droplet
Cn1cccc1-c1cc(C(=O)N/N=C/c2cc(Br)ccc2O)[nH]n1,·,71*,·,46,0,13
Cc1ccc(-c2cc(C(=O)N3CCOCC3)no2)cc1,·,67*,·,-50,-91,-3
CCCCCCCCCCCCCCCC[N+](C)(C)CCl,66*,·,·,·,·,·
Cc1cccc(NS(=O)(=O)Cc2ccccc2)n1,-5,-5,75*,4,-10,3
CC1(C)CC(N=c2cc(-c3ccccc3)oc3ccc(Cl)cc23)CC(C)(C)N1,128,99*,-23,·,·,-3
C=CCn1c(O)c(N=NC(=O)c2ccc3c(c2)OCO3)c2ccccc21,·,-27,50*,-16,-22,·
O=C(NCc1cccs1)c1nc2c(nnn2Cc2ccccc2Cl)c(=O)[nH]1,·,77*,-4,·,·,20
CCN(c1ccccc1)S(=O)(=O)c1ccc(C(=O)Nc2nnc(C3CC3)o2)cc1,·,71*,14,1,-9,-3
